In ChEMBL document CHEMBL2384965, “ABSOLUTE CONFIGURATION AND BIOLOGICAL PROPERTIES OF ENANTIOMERS OF CFTR INHIBITOR BPO-27” (ACS Med Chem Lett, 2013):
Activity calls are given as the source filed them. The rule behind the calls is not given here.

Columns and labels:
Serum [1] = test: Metabolic stability in mouse serum at 5 mg after 4 hrs by hydrogen-deuterium exchange assay; format: ADME, cell-free
[2] = molecular target: T1, Cystic fibrosis transmembrane conductance regulator (Homo sapiens, UniProt P13569); test: Inhibition of wild type human CFTR chloride conductance expressed in forskolin-stimulated rat FRT cells by short-circuit current analysis in presence of transepithelial chloride gradient; format: cell-based
Summary of the method: (§1)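 FRT epithelial cells expressing human wild-type CFTR, basolateral membrane permeabilized with amphotericin B, transepithelial chloride gradient applied. CFTR chloride conductance activated with 10 μM forskolin; inhibition read as the reduction in short-circuit current.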

[3] = molecular target: T1, Cystic fibrosis transmembrane conductance regulator; test: Inhibition of wild type human CFTR chloride conductance expressed in forskolin-stimulated rat FRT cells at 100 nM by short-circuit current analysis in presence of transepithelial chloride gradient; format: cell-based; summary of the method: as §1
Target sequence in this assay (P13569 whole entry, looked up): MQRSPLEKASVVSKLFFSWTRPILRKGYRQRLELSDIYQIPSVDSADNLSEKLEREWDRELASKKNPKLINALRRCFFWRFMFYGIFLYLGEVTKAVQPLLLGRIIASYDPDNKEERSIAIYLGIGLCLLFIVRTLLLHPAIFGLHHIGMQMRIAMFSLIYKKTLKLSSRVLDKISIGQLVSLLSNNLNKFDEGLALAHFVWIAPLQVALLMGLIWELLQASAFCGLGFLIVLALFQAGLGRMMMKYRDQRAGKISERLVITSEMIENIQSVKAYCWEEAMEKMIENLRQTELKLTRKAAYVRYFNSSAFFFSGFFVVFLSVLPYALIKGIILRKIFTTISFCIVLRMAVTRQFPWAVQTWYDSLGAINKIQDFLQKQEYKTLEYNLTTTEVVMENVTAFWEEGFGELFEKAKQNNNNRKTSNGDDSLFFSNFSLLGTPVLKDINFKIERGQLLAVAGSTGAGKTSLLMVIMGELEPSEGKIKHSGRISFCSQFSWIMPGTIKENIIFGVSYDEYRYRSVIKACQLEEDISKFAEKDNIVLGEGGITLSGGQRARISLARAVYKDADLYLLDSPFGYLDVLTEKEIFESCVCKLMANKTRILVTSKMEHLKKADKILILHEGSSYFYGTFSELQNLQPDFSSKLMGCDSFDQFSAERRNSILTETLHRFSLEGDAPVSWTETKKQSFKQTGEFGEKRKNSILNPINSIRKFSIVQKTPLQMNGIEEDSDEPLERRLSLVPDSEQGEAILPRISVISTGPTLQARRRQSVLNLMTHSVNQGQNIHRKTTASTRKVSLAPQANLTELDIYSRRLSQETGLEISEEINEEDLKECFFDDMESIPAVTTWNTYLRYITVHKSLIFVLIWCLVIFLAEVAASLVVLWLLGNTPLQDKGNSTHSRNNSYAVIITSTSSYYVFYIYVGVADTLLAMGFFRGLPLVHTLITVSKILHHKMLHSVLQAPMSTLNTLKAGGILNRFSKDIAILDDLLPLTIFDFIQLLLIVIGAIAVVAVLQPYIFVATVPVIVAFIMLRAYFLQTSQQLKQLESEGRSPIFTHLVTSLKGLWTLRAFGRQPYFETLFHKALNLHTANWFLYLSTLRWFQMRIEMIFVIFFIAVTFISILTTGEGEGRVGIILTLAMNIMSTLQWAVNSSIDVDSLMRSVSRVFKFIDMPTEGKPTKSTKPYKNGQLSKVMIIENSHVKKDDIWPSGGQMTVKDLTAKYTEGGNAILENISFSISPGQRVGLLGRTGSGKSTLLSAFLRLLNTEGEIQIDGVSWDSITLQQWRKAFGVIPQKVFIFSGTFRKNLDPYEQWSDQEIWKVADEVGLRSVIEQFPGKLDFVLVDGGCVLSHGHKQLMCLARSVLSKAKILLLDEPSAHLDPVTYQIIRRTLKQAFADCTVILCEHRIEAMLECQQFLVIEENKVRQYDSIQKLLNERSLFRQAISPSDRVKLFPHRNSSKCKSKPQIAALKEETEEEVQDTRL

[4] = Drug metabolism in rat liver microsomes at 5 uM measured over 4 hrs by LC/MS analysis in presence of NADPH; format: ADME, Microsome; conditions: read-out: Drug metabolism
Serum [5] = test: Metabolic stability in mouse serum assessed as formation of (S)-BPO-27 at 5 mg measured at 4 hrs by hydrogen-deuterium exchange assay; format: ADME, cell-free
[6] = Half life in CD1 mouse at 10 mg/kg, ip administered as bolus dose; format: ADME, organism-based; parameters: dose 10 mg/kg, route intraperitoneal; conditions: in vivo
Summary of the method: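 Single bolus i.p. dose of 10 mg/kg in mice, given in 5% DMSO, 2.5% Tween-80 and 2.5% PEG400 in water. Blood sampled at set times; serum compound measured by LC/MS ion chromatograms (m/z 548 [M+H]+) against a calibration of known amounts spiked into blood (linear, sensitivity better than 500 nM). Mean ± S.E., n = 3; t1/2 from the decay of the parent compound.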

[7] = Drug uptake in CD1 mouse kidney at 10 mg/kg, ip administered as bolus dose measured at 4 hrs by LC-MS analysis; format: ADME, organism-based; parameters: dose 10 mg/kg, route intraperitoneal; conditions: read-out: Drug uptake
Summary of the method: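 Mice received a single bolus intraperitoneal dose of 10 mg/kg in 5% DMSO, 2.5% Tween-80 and 2.5% PEG400 in water. Kidney homogenate was taken at 4 h and the compound measured by LC/MS (3 mice).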

With CC(C)N.Cn1c(=O)c2c(-c3ccccc3)n3c(c2n(C)c1=O)[C@@H](c1ccc(Br)o1)Oc1ccc(C(=O)O)cc1-3 [listing 1 of 2 here] the Stability (Serum [1]) was “Stable”.
In the case of CC(C)N.Cn1c(=O)c2c(-c3ccccc3)n3c(c2n(C)c1=O)[C@H](c1ccc(Br)o1)Oc1ccc(C(=O)O)cc1-3 [listing 1 of 2 here], the IC50 [2] is reported as 4 nM.
With CC(C)N.Cn1c(=O)c2c(-c3ccccc3)n3c(c2n(C)c1=O)[C@H](c1ccc(Br)o1)Oc1ccc(C(=O)O)cc1-3 [listing 2 of 2 here] the inhibition [2] was “Dose-dependent effect” and the inhibition [3] was “Active”.
Work on Cn1c(=O)c2c(-c3ccccc3)n3c(c2n(C)c1=O)[C@@H](c1ccc(Br)o1)Oc1ccc(C(=O)O)cc1-3 yielded a metabolised at 4 h, 5 µM [4] of less than 5%.
With CC(C)N.Cn1c(=O)c2c(-c3ccccc3)n3c(c2n(C)c1=O)[C@@H](c1ccc(Br)o1)Oc1ccc(C(=O)O)cc1-3 [listing 2 of 2 here] the inhibition [3] was “inactive”.
With CCOC(=O)c1ccc2c(c1)-n1c(-c3ccccc3)c3c(=O)n(C)c(=O)n(C)c3c1[C@@H](c1ccc(Br)o1)O2 the inhibition [3] was “inactive”.
In the case of Cn1c(=O)c2c(-c3ccccc3)n3c(c2n(C)c1=O)[C@H](c1ccc(Br)o1)Oc1ccc(C(=O)O)cc1-3, the metabolised at 4 h, 5 µM [4] is reported as less than 5%, the Stability (Serum [5]) is reported as “Stable” and the half-life [6] is reported as 1.6 h. It also gave a concentration at 4 h [7] of 600 nM.
